Results as given in ChEMBL document CHEMBL1122343, “2-Benzazepines. 4. [1,2,3]Triazolo[4,5-d][2]benzazepines and dibenzo[c,f][1,2,3]triazolo[3,4-a]azepines: synthesis and evaluation as central nervous system agents” (J Med Chem, 1983).

Columns and labels:
[1] = target: GABA-A receptor; anion channel; assay: In vitro inhibition of [3H]diazepam binding to rat GABA-A benzodiazepine receptor; assay type: protein-complex assay
Mus musculus [2] = assay: Antianxiety activity, by anti-pentylenetetrazole test carried out on 50-54 day old mice (po); assay type: functional
In short: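 Oral dosing to male CF-1 mice aged 50–54 days, using a modification of the Everett and Richards method. Metrazole was given iv at 70 mg/kg as the convulsant challenge.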

Mus musculus [3] = assay: Antianxiety activity, by inclined screen procedure carried out on 50-54 day old mice(po); assay type: functional
Mus musculus [4] = assay: Antianxiety activity, by rotarod test carried out on 50-54 day old mice (po); assay type: functional
[5] = Lethal dose tested in mice by oral administration; assay type: toxicity, organism-based; conditions: mouse, in vivo

| SMILES | IC50 [1] [nM] | ED50 (Mus musculus [2]) [mg/kg] | ED50 (Mus musculus [3]) [mg/kg] | ED50 (Mus musculus [4]) [mg/kg] | LD50 [5] [mg/kg] |
| --- | --- | --- | --- | --- | --- |
| Fc1ccccc1C1=NCc2n[nH]nc2-c2ccc(Cl)cc21 | 0.76 | 2.1 | 302 | 48 | > 1000 |
| Clc1ccc2c(c1)C(c1ccccc1Cl)=NCc1n[nH]nc1-2 | 0.76 | 2.6 | > 400 | 57 | > 1000 |
| CN1C(=O)CN=C(c2ccccc2)c2cc(Cl)ccc21 [DIAZEPAM] |  | 1.4 | 25 | 2.6 |  |
| Clc1ccc2c(c1)C(c1ccccc1)=NCc1n[nH]nc1-2 | 11 | 4.2 | > 400 | 26 | > 1000 |
| Clc1ccccc1C1=NCc2n[nH]nc2-c2ccccc21 | 5.2 | > 100 |  |  | 900 |
| c1ccc(C2=NCc3n[nH]nc3-c3ccccc32)cc1 | 420 | > 100 |  |  | 775 |
